The source made the active and inactive calls. The rule behind the calls is not given here.
Assays:
[1] = test system: Sapajus apella; assay: Iron-clearing efficiency in iron-overloaded Cebus apella at 75 umol/kg, po measured daily once for 2 days by flame absorption spectroscopy relative to control; format: functional
How it was run: (§1)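 Iron-overloaded Cebus apella (3.5–4 kg; iv iron dextran to about 500 mg Fe/kg, ≥60 days before use) dosed orally at 75 μmol/kg, by gavage as monosodium salt (1 equiv NaOH in distilled water) or in capsules. Feces and urine collected every 24 h from 4 days pre-drug to 5 days post-drug; iron by flame absorption spectroscopy. ICE = 2-day post-drug iron minus 4-day baseline average, divided by theoretical output (2:1 ligand:iron); percent. Performance ratio = mean primate ICE/rodent ICE.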

[2] = Ratio of iron-clearing efficiency in iron-overloaded Cebus apella at 75 umol/kg, po to iron-clearing efficiency in non-iron-overloaded and bile duct-cannulated Sprague-Dawley rat at 300 umol/kg, po; format: functional, organism-based; how it was run: as §1
[3] = test system: Sapajus apella; assay: Iron-clearing efficiency in iron-overloaded Cebus apella assessed as feces iron excretion at 75 umol/kg, po measured daily once for 5 days by lame absorption spectroscopy relative to control; format: functional
[4] = test system: Rattus norvegicus; assay: Iron-clearing efficiency in non-iron-overloaded and bile duct-cannulated Sprague-Dawley rat at 300 umol/kg, po after 24 hrs relative to control; format: functional
How it was run: (§2)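 Non-iron-overloaded male Sprague-Dawley rats (400–450 g), bile duct-cannulated, given a single oral dose of 300 μmol/kg, either by gavage as monosodium salt or in capsules. Bile was collected at 3 h intervals for up to 48 h and urine every 24 h. Iron was measured by flame absorption spectroscopy. ICE = 24-h iron excretion of treated rats minus controls, divided by theoretical output (2:1 ligand:iron); percent. Mean ± SEM; one-tailed t-test.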

[5] = test system: Sapajus apella; assay: Iron-clearing efficiency in iron-overloaded Cebus apella assessed as urine iron excretion at 75 umol/kg, po measured daily once for 5 days by lame absorption spectroscopy relative to control; format: functional
[6] = test system: Rattus norvegicus; assay: Iron-clearing efficiency in non-iron-overloaded and bile duct-cannulated Sprague-Dawley rat assessed as urine iron excretion at 300 umol/kg, po after 24 hrs relative to control; format: functional
[7] = test system: Rattus norvegicus; assay: Iron-clearing efficiency in non-iron-overloaded and bile duct-cannulated Sprague-Dawley rat assessed as bile iron excretion at 300 umol/kg, po up to 24 hrs; format: functional, organism-based; how it was run: as §2
[8] = test system: Rattus norvegicus; assay: Iron-clearing efficiency in non-iron-overloaded and bile duct-cannulated Sprague-Dawley rat assessed as time required to maximum bile iron excretion at 300 umol/kg, po; format: functional; how it was run: as §2
[9] = test system: Rattus norvegicus; assay: Iron-clearing efficiency in non-iron-overloaded and bile duct-cannulated Sprague-Dawley rat assessed as bile iron excretion at 300 umol/kg, po after 24 hrs relative to control; format: functional; how it was run: as §2
[10] = test system: Sapajus apella; assay: Iron-clearing efficiency in iron-overloaded Cebus apella assessed as feces iron excretion at 150 umol/kg, po measured daily once for 5 days by lame absorption spectroscopy relative to control; format: functional
[11] = test system: Rattus norvegicus; assay: Iron-clearing efficiency in non-iron-overloaded and bile duct-cannulated Sprague-Dawley rat assessed as bile iron excretion at 300 umol/kg, po up to 12 hrs; format: functional, organism-based; how it was run: as §2
[12] = test system: Sapajus apella; assay: Iron-clearing efficiency in iron-overloaded Cebus apella at 150 umol/kg, po measured daily once for 2 days by flame absorption spectroscopy relative to control; format: functional
[13] = test system: Sapajus apella; assay: Iron-clearing efficiency in iron-overloaded Cebus apella assessed as urine iron excretion at 150 umol/kg, po measured daily once for 5 days by lame absorption spectroscopy relative to control; format: functional
[14] = Octanol-water partition coefficient, log P in Tris buffer at pH 7.4 by shake flask method; format: physicochemical
How it was run: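 Octanol/water partition was measured at pH 7.4 (Tris buffer) by the shake-flask direct method. The fraction of drug in octanol is expressed as log P_app.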

[15] = Ratio of iron-clearing efficiency in iron-overloaded Cebus apella to iron-clearing efficiency in non-iron-overloaded Sprague-Dawley rat at 150 umol/kg, po; format: functional
[16] = test system: Rattus norvegicus; assay: Iron-clearing efficiency in non-iron-overloaded and bile duct-cannulated Sprague-Dawley rat at 150 umol/kg, po after 24 hrs relative to control; format: functional
[17] = test system: Rattus norvegicus; assay: Iron-clearing efficiency in non-iron-overloaded and bile duct-cannulated Sprague-Dawley rat assessed as bile iron excretion at 150 umol/kg, po after 24 hrs relative to control; format: functional
[18] = test system: Rattus norvegicus; assay: Iron-clearing efficiency in non-iron-overloaded and bile duct-cannulated Sprague-Dawley rat assessed as urine iron excretion at 150 umol/kg, po after 24 hrs relative to control; format: functional
[19] = test system: Rattus norvegicus; assay: Iron-clearing efficiency in non-iron-overloaded and bile duct-cannulated Sprague-Dawley rat assessed as reduction of cardiac iron content at 384 umol/kg, po qd for 10 days administered as gelatin capsules relative to control; format: functional, Heart; set-up: scale not given: the % may be the effect or the level left
[20] = test system: Rattus norvegicus; assay: Iron-clearing efficiency in non-iron-overloaded and bile duct-cannulated Sprague-Dawley rat at 300 umol/kg, po after 48 hrs relative to control; format: functional; how it was run: as §2
[21] = test system: Rattus norvegicus; assay: Iron-clearing efficiency in non-iron-overloaded and bile duct-cannulated Sprague-Dawley rat assessed as reduction of cardiac iron content at 384 umol/kg, po qd for 10 days administered as monosodium salt relative to control; format: functional, Heart; set-up: scale not given: the % may be the effect or the level left
[22] = test system: Rattus norvegicus; assay: Toxicity in Sprague-Dawley rat assessed as histopathological examination at 384 umol/kg, po qd for 10 days measured after 24 hrs last post dose; format: organism-based; conditions: in vivo
How it was run: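 Male Sprague-Dawley rats (300–350 g), fasted overnight, were dosed orally once daily for 10 d. Dosing was 384 μmol/kg/d (capsules or by gavage as monosodium salt) or 192 μmol/kg/d (capsules). Age-matched untreated controls. Rats were euthanized 24 h after the last dose (day 11), and extensive tissues were examined histopathologically.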

[23] = test system: Rattus norvegicus; assay: Iron-clearing efficiency in non-iron-overloaded and bile duct-cannulated Sprague-Dawley rat assessed as reduction of renal iron content at 384 umol/kg, po qd for 10 days administered as gelatin capsules relative to control; format: functional; set-up: scale not given: the % may be the effect or the level left
[24] = test system: Rattus norvegicus; assay: Iron-clearing efficiency in non-iron-overloaded and bile duct-cannulated Sprague-Dawley rat assessed as reduction of liver iron content at 384 umol/kg, po qd for 10 days administered as monosodium salt relative to control; format: functional; set-up: scale not given: the % may be the effect or the level left
[25] = test system: Rattus norvegicus; assay: Iron-clearing efficiency in non-iron-overloaded and bile duct-cannulated Sprague-Dawley rat assessed as reduction of liver iron content at 384 umol/kg, po qd for 10 days administered as gelatin capsules relative to control; format: functional; set-up: scale not given: the % may be the effect or the level left
[26] = test system: Rattus norvegicus; assay: Iron-clearing efficiency in non-iron-overloaded and bile duct-cannulated Sprague-Dawley rat assessed as reduction of renal iron content at 384 umol/kg, po qd for 10 days administered as monosodium salt relative to control; format: functional; set-up: scale not given: the % may be the effect or the level left
[27] = test system: Rattus norvegicus; assay: Iron-clearing efficiency in non-iron-overloaded and bile duct-cannulated Sprague-Dawley rat assessed as urine iron excretion at 300 umol/kg, po after 48 hrs relative to control; format: functional
[28] = test system: Rattus norvegicus; assay: Toxicity in Sprague-Dawley rat assessed as histopathological examination at 384 umol/kg, po qd for 10 days; conditions: in vivo, 240 h
[29] = test system: Rattus norvegicus; assay: Iron-clearing efficiency in non-iron-overloaded and bile duct-cannulated Sprague-Dawley rat assessed as bile iron excretion at 300 umol/kg, po after 48 hrs relative to control; format: functional
How it was run: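 Male Sprague-Dawley rats (400–450 g), non-iron-overloaded and bile duct-cannulated, were dosed orally at 300 μmol/kg, either by gavage as the monosodium salt (1 equiv NaOH added to the free acid in distilled water) or in capsules. Bile was collected at 3 h intervals for up to 48 h and urine at 24 h intervals. Iron efficiency was calculated as treated minus control iron excretion, divided by the theoretical output for a 2:1 ligand:iron complex, expressed as %; values are mean ± SEM.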

[30] = test system: Rattus norvegicus; assay: Iron-clearing efficiency in non-iron-overloaded and bile duct-cannulated Sprague-Dawley rat assessed as complete bile iron excretion at 300 umol/kg, po; format: functional; how it was run: as §2
[31] = test system: Rattus norvegicus; assay: Iron-clearing efficiency in non-iron-overloaded and bile duct-cannulated Sprague-Dawley rat assessed as reduction of pancreatic iron content at 384 umol/kg, po qd for 10 days administered as gelatin capsules; format: functional, organism-based
How it was run: (§3)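 Male Sprague-Dawley rats (300–350 g) were fasted overnight and dosed orally once daily for 10 d. Dosing was 384 μmol/kg/d in gelatin capsules (n = 5) or by gavage as monosodium salt (n = 10), or 192 (n = 6) or 384 μmol/kg/d (n = 5) in capsules. Rats were fed ~3 h post-dose. Age-matched untreated controls (n = 12). Kidney, liver, heart and pancreas were taken on day 11, wet-ashed (120 °C, then H2O2), and iron was measured by flame absorption spectroscopy.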

[32] = test system: Rattus norvegicus; assay: Iron-clearing efficiency in non-iron-overloaded and bile duct-cannulated Sprague-Dawley rat assessed as bile iron excretion at 300 umol/kg, po up to 48 hrs; format: functional, organism-based; how it was run: as §2
[33] = test system: Rattus norvegicus; assay: Iron-clearing efficiency in non-iron-overloaded and bile duct-cannulated Sprague-Dawley rat assessed as reduction of liver iron stores at 384 umol/kg, po qd for 10 days
[34] = test system: Rattus norvegicus; assay: Iron-clearing efficiency in non-iron-overloaded and bile duct-cannulated Sprague-Dawley rat assessed as time required to maximum bile iron excretion at 300 umol/kg, po after 12 to 15 hrs; format: functional, organism-based; how it was run: as §2
[35] = test system: Sapajus apella; assay: Iron-clearing efficiency in iron-overloaded Cebus apella assessed as reduction of liver iron stores at 384 umol/kg, po qd for 28 days; format: functional, organism-based
[36] = test system: Rattus norvegicus; assay: Iron-clearing efficiency in non-iron-overloaded and bile duct-cannulated Sprague-Dawley rat assessed as reduction of pancreatic iron content at 384 umol/kg, po qd for 10 days administered as monosodium salt; format: functional, organism-based; how it was run: as §3
[37] = Ratio of iron-clearing efficiency in iron-overloaded Cebus apella at 75 umol/kg, po to iron-clearing efficiency in non-iron-overloaded and bile duct-cannulated Sprague-Dawley rat at 300 umol/kg, po after 48 hrs; format: functional, organism-based; how it was run: as §1

## COCCOCCOCCOCCOc1ccc(C2=N[C@@](C)(C(=O)[O-])CS2)c(O)c1.[Na+]
[1]
  Activity: 9.8%
[2]
  Ratio: 0.8
[3]
  Activity: 52%
[4]
  Activity: 12%
[5]
  Activity: 48%
[6]
  Activity: 1%
[7]
  Activity: Active
[8]
  Time: 6 h
[9]
  Activity: 99%

## COCCOCCOCCOc1ccc(C2=N[C@@](C)(C(=O)O)CS2)c(O)c1
[10]
  Activity: 96%
[11]
  Activity: Active
[12]
  Activity: 25.4%
[13]
  Activity: 4%
[8]
  Time: 3 h

## C[C@]1(C(=O)O)CSC(c2ncccc2O)=N1 [DESFERRITHIOCIN]
[10]
  Activity: 78%
[14]
  logD: -1.77
[12]
  Activity: 16.1%
[15]
  Ratio: 2.9
[16]
  Activity: 5.5%
[13]
  Activity: 22%
[17]
  Activity: 93%
[18]
  Activity: 7%

## COCCOCCOc1ccc(C2=N[C@@](C)(C(=O)O)CS2)c(O)c1 [SP-420]
[19]
  Activity: 6.9%
[20]
  Activity: 26.7%
[21]
  Activity: 9.9%
[22]
  Activity: Non-toxic
[23]
  Activity: 7.4%
[24]
  Activity: >35%
[25]
  Activity: >35%
[26]
  Activity: 24.8%
[27]
  Activity: 3%
[28]
  Activity: Toxic
[29]
  Activity: 97%

## COCCOCCOc1ccc(C2=N[C@@](C)(C(=O)[O-])CS2)c(O)c1.[Na+]
[1]
  Activity: 26.3%
[3]
  Activity: 83%
[5]
  Activity: 7%

## C[C@]1(C(=O)[O-])CSC(c2ccc(O)cc2O)=N1.[Na+] [DEFERITRIN SODIUM]
[10]
  Activity: 88%
[12]
  Activity: 16.8%
[30]
  Time: 9 h
[13]
  Activity: 12%
[8]
  Time: 3 h

## COCCOCCOc1ccc(C2=N[C@@](C)(C(=O)O)CS2)c(O)c1
[31]
  Activity: inactive
[32]
  Activity: Active
[33]
  Activity: Active
[34]
  Activity: inactive
[35]
  Activity: Active
[36]
  Activity: Active
[37]
  Ratio: 1

## COc1ccc(C2=N[C@@](C)(C(=O)[O-])CS2)c(O)c1.[Na+]
[10]
  Activity: 91%
[12]
  Activity: 24.4%
[13]
  Activity: 9%
